Measured values as given in ChEMBL document CHEMBL1681730, “17,20-lyase inhibitors. Part 4: design, synthesis and structure-activity relationships of naphthylmethylimidazole derivatives as novel 17,20-lyase inhibitors” (Bioorg Med Chem, 2011).

Key:
[1] = target: T1, Steroid 17-alpha-hydroxylase/17,20 lyase (Rattus norvegicus, UniProt P11715); experiment: Inhibition of 17,20 lyase activity in Sprague-Dawley rat testicular microsomes; design: species or system Testis
T1 sequence (P11715 whole entry): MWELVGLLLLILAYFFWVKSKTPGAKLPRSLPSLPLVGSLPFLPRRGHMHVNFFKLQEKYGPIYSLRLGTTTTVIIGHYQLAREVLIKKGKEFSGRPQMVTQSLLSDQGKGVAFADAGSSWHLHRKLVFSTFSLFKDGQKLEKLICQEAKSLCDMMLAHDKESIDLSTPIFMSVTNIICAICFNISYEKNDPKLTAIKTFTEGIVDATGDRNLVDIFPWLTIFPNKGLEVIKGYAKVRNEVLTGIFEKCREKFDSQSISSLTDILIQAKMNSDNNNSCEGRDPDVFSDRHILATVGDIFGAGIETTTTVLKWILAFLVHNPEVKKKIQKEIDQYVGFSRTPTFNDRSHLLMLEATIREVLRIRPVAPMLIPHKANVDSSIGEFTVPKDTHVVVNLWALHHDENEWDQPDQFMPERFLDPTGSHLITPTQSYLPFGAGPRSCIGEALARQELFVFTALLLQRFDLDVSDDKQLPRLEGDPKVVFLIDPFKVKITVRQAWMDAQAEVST
How it was run: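 Testicular microsomes from 13-week-old male SD rats (7 µg protein) in 75 mM phosphate buffer, pH 7.4, with 10 nM [1,2-3H]-17α-hydroxyprogesterone, 5 mM NADPH, and 1–1000 nM test compound (all final). Compounds were diluted in DMF and then in water. Incubation ran 15 min at 37 °C and was stopped with ethyl acetate. IC50 is the concentration that halves product formation.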

Homo sapiens = species: Homo sapiens; experiment: Ratio of IC50 for human CYP3A4 to IC50 for human 17,20-lyase
How it was run: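 Two assays. Human 17,20-lyase: recombinant P450c17 (0.5 pmol) with cytochrome b5 and NADPH-P450 reductase, 10 nM [1,2-3H]-17α-hydroxypregnenolone, 5 mM NADPH, 1 mM MgCl2, pH 7.4 phosphate, 1–1000 nM compound, 15 min at 37 °C. DHEA separated by TLC, IC50 calculated. CYP3A4: recombinant enzyme, 100 μM testosterone, NADPH-regenerating system, 30 min at 37 °C, 6-hydroxytestosterone measured by HPLC.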

Cytochrome P450 3A4 = Cytochrome P450 3A4 (Homo sapiens, UniProt P08684); experiment: Inhibition of human CYP3A4; assay type: ADME
[2] = target: T2, Steroid 17-alpha-hydroxylase/17,20 lyase (Homo sapiens, UniProt P05093); experiment: Inhibition of 17,20 lyase activity in human
T2 sequence (P05093 whole entry): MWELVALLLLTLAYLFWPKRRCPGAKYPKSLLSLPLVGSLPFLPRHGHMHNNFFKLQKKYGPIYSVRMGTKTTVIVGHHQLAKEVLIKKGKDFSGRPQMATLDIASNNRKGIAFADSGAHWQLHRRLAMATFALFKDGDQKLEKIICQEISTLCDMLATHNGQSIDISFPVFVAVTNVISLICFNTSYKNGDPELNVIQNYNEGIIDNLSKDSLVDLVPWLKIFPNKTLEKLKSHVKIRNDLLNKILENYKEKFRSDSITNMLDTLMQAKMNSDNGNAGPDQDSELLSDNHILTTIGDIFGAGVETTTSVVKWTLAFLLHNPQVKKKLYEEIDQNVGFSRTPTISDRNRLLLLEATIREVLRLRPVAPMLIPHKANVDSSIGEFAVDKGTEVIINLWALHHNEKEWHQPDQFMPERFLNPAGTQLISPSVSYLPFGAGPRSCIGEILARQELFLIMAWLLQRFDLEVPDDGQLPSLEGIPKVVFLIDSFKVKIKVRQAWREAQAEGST
How it was run: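 Recombinant P450c17 (0.5 pmol) with cytochrome b5 (0.5 pmol) and NADPH-P450 reductase (20.8 ng) in 75 mM phosphate pH 7.4 with 1 mM MgCl2. Substrate 10 nM [1,2-3H]-17α-hydroxypregnenolone, 5 mM NADPH, compound 1–1000 nM. Incubated 15 min at 37 °C, ethyl acetate extraction, DHEA separated from substrate by silica TLC (cyclohexane–ethyl acetate 3:2). IC50 taken as 50% reduction in product.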

Cynomolgus monkey [3] = experiment: Antiandrogenic activity in cynomolgus monkey assessed as reduction serum DHEA level at 1 mg/kg, po at 4 hrs (reference value: 105.7 +/- 4.2%); assay type: functional, Macaca fascicularis; design: scale not given: the % may be the effect or the level left
How it was run: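 Adult male cynomolgus monkeys (23 ± 2 °C, 12:12 h light/dark) given a single oral 1 mg/kg dose as a suspension in 0.5% methylcellulose. Serum collected just before dosing and at 4 and 8 h, stored at −30 °C, and assayed by RIA. Values expressed as % of the 0 h level, mean ± SD, n = 3. Dunnett test against vehicle.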

Cynomolgus monkey [4] = experiment: Antiandrogenic activity in cynomolgus monkey assessed as reduction serum DHEA level at 1 mg/kg, po at 8 hrs (reference value: 38.5 +/- 18.4%); assay type: functional, Macaca fascicularis; design: scale not given: the % may be the effect or the level left
Cynomolgus monkey [5] = experiment: Antiandrogenic activity in cynomolgus monkey assessed as reduction serum testosterone level at 1 mg/kg, po at 8 hrs (reference value: 68.5 +/- 27.3%); assay type: functional, Macaca fascicularis; design: scale not given: the % may be the effect or the level left
Cynomolgus monkey [6] = experiment: Antiandrogenic activity in cynomolgus monkey assessed as reduction serum testosterone level at 1 mg/kg, po at 4 hrs (reference value: 89.1 +/- 15.6%); assay type: functional, Macaca fascicularis; design: scale not given: the % may be the effect or the level left
Cytochrome P450c11B3 = target: T3, Cytochrome P450c11B3 (Rattus norvegicus, UniProt Q64546); experiment: Inhibition of 11-hydroxylase activity in Sprague-Dawley rat adrenal gland; assay type: tissue-based
T3 sequence (Q64546 whole entry): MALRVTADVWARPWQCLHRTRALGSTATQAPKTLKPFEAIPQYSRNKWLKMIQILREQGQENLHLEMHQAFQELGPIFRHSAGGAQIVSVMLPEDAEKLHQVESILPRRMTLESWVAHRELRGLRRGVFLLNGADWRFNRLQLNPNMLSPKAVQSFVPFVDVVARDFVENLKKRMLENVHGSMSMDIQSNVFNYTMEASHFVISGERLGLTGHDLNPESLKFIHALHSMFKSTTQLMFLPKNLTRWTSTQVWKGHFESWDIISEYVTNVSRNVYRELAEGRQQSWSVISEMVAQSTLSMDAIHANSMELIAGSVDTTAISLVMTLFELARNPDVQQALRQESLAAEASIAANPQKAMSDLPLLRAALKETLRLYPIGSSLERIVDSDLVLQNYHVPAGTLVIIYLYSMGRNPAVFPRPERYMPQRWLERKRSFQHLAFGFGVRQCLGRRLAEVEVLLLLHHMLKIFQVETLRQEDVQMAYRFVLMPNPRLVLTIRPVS
How it was run: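 Mitochondrial fraction from SD rat adrenal glands, 4 µg protein, in 200 mM mannitol, 4.5 mM HEPES, 2.3 mM K phosphate pH 7.4, 0.1 mM EDTA, 0.03% BSA, 4.5 mM NADPH, 11 mM CaCl2. Substrate 10 nM [1,2-3H]-11-deoxycortisol. Test compound 1–1000 nM, diluted in DMF. Incubated 30 min at 37 °C, stopped with ethyl acetate. Final concentrations.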

Sequence of Cytochrome P450 3A4 (P08684 whole entry): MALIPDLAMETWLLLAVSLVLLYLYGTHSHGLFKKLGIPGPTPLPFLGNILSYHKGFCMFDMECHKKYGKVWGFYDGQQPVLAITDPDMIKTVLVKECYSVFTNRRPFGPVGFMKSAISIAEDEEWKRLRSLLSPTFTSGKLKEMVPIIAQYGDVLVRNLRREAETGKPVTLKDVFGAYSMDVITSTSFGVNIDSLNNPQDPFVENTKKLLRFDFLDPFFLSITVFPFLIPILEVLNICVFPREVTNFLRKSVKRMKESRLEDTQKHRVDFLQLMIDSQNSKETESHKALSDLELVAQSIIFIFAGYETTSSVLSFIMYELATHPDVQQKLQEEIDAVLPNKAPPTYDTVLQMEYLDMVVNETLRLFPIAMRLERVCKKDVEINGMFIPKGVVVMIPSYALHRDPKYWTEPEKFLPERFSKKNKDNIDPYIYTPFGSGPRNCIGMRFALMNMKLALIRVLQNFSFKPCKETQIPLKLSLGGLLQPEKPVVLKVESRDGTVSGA

Row | Compound | IC50 [1] [nM] | Ratio IC50 (Homo sapiens) | IC50 (Cytochrome P450 3A4) [nM] | IC50 [2] [nM] | Activity (Cynomolgus monkey [3]) [%] | Activity (Cynomolgus monkey [4]) [%] | Activity (Cynomolgus monkey [5]) [%] | Activity (Cynomolgus monkey [6]) [%] | IC50 (Cytochrome P450c11B3) [nM]
1 | COc1ccc2cc([C@](O)(c3c[nH]cn3)C(C)C)ccc2c1 | 21 | < 36 | < 1000 | 28 | – | – | – | – | –
2 | CC(C)[C@](O)(c1ccc2c3c(ccc2c1)C(=O)N(C)C3)c1c[nH]cn1 | – | > 1000 | – | – | 16.8 | 7.7 | 9.8 | 13.2 | –
3 | CC(C)[C@@](O)(c1ccc2c3c(ccc2c1)C(=O)N(C)C3)c1cnc[nH]1 | 110 | – | > 10000 | 270 | – | – | – | – | > 1000
4 | CC(=O)c1ccc2cc(C(O)(c3c[nH]cn3)C(C)C)ccc2c1 (racemic) | 14 | 50 | 1400 | 28 | – | – | – | – | –
5 | CC(=O)Nc1ccc2cc(C(O)(c3c[nH]cn3)C(C)C)ccc2c1 (racemic) | 29 | < 26 | < 1000 | 39 | – | – | – | – | –
6 | CNC(=O)Nc1ccc2cc(C(O)(c3c[nH]cn3)C(C)C)ccc2c1 (racemic) | 11 | < 28 | < 1000 | 36 | – | – | – | – | –
7 | COC(=O)c1ccc2cc(C(O)(c3c[nH]cn3)C(C)C)ccc2c1 (racemic) | 43 | 58 | 1400 | 24 | – | – | – | – | –
8 | CC(C)C(O)(c1ccc2cc(C(N)=O)ccc2c1)c1c[nH]cn1 (racemic) | < 10 | – | 3700 | 30 | – | – | – | – | –
9 | CNC(=O)c1ccc2cc(C(O)(c3c[nH]cn3)C(C)C)ccc2c1 (racemic) | 6 | 225 | 3600 | 16 | – | – | – | – | –
10 | CCNC(=O)c1ccc2cc(C(O)(c3c[nH]cn3)C(C)C)ccc2c1 (racemic) | 11 | – | 5700 | 46 | – | – | – | – | –
11 | CCCNC(=O)c1ccc2cc(C(O)(c3cnc[nH]3)C(C)C)ccc2c1 (racemic) | 13 | – | 3400 | 38 | – | – | – | – | –
12 | CC(C)NC(=O)c1ccc2cc(C(O)(c3c[nH]cn3)C(C)C)ccc2c1 (racemic) | 12 | – | 9300 | 75 | – | – | – | – | –
13 | CNC(=O)c1ccc2cc(C(O)(c3cnc[nH]3)C(C)C)ccc2c1Cl (racemic) | 91 | – | > 10000 | 200 | – | – | – | – | –
14 | CNC(=O)c1ccc2cc(C(O)(c3c[nH]cn3)C(C)C)ccc2c1C (racemic) | 200 | – | > 10000 | 160 | – | – | – | – | –
15 | CNC(=O)c1cc2ccc(C(O)(c3c[nH]cn3)C(C)C)cc2cc1C (racemic) | 12 | – | 3600 | 39 | – | – | – | – | –
16 | CC(C)C(O)(c1ccc2c3c(ccc2c1)C(=O)NC3)c1c[nH]cn1 (racemic) | – | – | 6700 | 18 | – | – | – | – | –
17 | CC(C)C(O)(c1ccc2c3c(ccc2c1)C(=O)N(C)C3)c1c[nH]cn1 (racemic) | – | – | – | 22 | – | – | – | – | –
18 | CC(C)C(O)(c1ccc2cc3c(cc2c1)CNC3=O)c1c[nH]cn1 (racemic) | – | – | – | 36 | – | – | – | – | –
19 | CC(C)C(O)(c1ccc2cc3c(cc2c1)CN(C)C3=O)c1c[nH]cn1 (racemic) | 70 | – | 5400 | 19 | – | – | – | – | –
20 | CC(C)C(O)(c1ccc2c3c(ccc2c1)C(=O)NC3)c1c[nH]cn1 (single isomer, unassigned; (-)) | – | – | > 10000 | 15 | – | – | – | – | 13
21 | CC(C)C(O)(c1ccc2c3c(ccc2c1)C(=O)NC3)c1c[nH]cn1 (stereo in doubt; (+)-27a) | 180 | – | 7400 | 60 | – | – | – | – | 220
